An excerpt weighted towards active compounds, which were near 2.2% of everything screened.
dFosB activator: mouse delta FosB homodimer activation. P13346. purified delta FosB, TAMRA-CDK5 oligo fluorescence polarization; percent of positive-control signal above neutral wells. activation, % at 25 µM. hit rate 0.99% among 340,000. AID 493131;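 active means mean activation above about 17%, with every replicate also reaching it, limit read from the data, passing the limit was not always enough; inconclusive means only one of the two conditions met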
Target sequence (P13346 whole entry, looked up): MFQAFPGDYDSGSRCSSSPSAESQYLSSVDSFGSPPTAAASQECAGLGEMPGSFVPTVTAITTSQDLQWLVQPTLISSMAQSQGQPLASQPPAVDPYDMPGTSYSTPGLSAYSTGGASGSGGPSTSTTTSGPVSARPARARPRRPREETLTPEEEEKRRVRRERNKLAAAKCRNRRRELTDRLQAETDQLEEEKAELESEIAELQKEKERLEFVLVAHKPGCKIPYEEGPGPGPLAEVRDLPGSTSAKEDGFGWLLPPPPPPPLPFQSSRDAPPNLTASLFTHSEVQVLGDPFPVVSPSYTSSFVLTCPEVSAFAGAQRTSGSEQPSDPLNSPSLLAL
CFTR F508del cor: correctors of CFTR F508del function in bronchial epithelial cells. CFBE cells, YFP halide quenching; stimulated with forskolin plus potentiator P3; % fluorescence drop versus neutral controls. activity (quench increase), % at 7.58 µM. hit rate 0.36% among 350,000. AID 720511;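 active means mean added fluorescence quench of at least 8% versus neutral control, with both replicates also reaching 8%; inconclusive means only one of the mean or replicate conditions met; inactive means mean below 8% and not both replicates reaching 8%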;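 further: cells transiently co-express mutant CFTR-F508del with the halide-sensitive YFP; corrector assay measuring rescue of mutant channel to the surface after 24 h compound exposure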
S100A4 inh HTS: blocks human S100A4 binding to myosin IIA peptide. AID 652163. S100A4/TAMRA-MyoIIA peptide fluorescence polarization. P26447. hit rate 0.14% among 360,000. inhibition, % at 10.7 µM;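 active means mean inhibition of at least 70% across replicates, with every replicate also reaching that level; inconclusive means mean inhibition reaches 70% but some replicates fall short; inactive means mean inhibition below 70%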
Target sequence (P26447 whole entry, looked up): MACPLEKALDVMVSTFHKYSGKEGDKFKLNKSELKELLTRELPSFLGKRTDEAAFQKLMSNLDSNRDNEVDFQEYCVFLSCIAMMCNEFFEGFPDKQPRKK
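System – human S100A4 monomer protein, biochemical binding assay · Buffer or medium – Calcium-containing HEPES buffer, pH 7.2 · Timing – 5 min between mix addition and reading · Also added – TAMRA-labelled myosin IIA heavy-chain peptide probe, 5 nM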
FGF22 binding: binders of recombinant human FGF22 by thermal shift; activity (Tm shift, normalised), % at 9.99 µM; AID 651658; Q9HCT0; hit rate 1.5% among 340,000; SYPRO orange fluorescence; percent of sucrose octasulfate shift, DMSO zero;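 active means mean Tm shift, scaled 0 neutral to 100 positive control, at about 1.3% or above, every replicate too, limit read from the data; inconclusive means no clear call, values can overlap the other calls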
Target sequence (Q9HCT0 whole entry, looked up): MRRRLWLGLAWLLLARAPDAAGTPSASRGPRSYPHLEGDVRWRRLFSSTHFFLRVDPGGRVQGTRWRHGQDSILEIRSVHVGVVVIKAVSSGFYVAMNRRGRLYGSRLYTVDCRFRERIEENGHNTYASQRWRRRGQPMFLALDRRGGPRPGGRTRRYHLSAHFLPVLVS
A number is an active result; 0 = inactive; ? = inconclusive; - = no result shown.

SMILES | dFosB activator | CFTR F508del cor | S100A4 inh HTS | FGF22 binding
CCCCNc1ccc(C(F)(F)F)cc1S(=O)(=O)NCCc1ccc(F)cc1 | 0 | 0 | 0 | 21
O=C(Cn1c(C(F)(F)F)nc2ccccc21)N=Nc1c(O)[nH]c2ccc(Br)cc12 | 0 | 0 | 0 | 43
CCCNC(=O)N1C[C@H](O)COC[C@H]2O[C@H](CC(=O)N[C@@H]3CCN(Cc4ccccc4)C3)CC[C@@H]21 | - | 0 | 0 | 0
C[C@H](CO)N1C[C@H](C)[C@H](CN(C)C(=O)c2ccccc2F)Oc2ncc(C#Cc3ccccc3)cc2C1=O | - | 0 | 0 | 0
CC(C)CN(C(=O)COC(=O)c1cccc2ccccc12)c1c(N)n(Cc2ccccc2)c(=O)[nH]c1=O | 0 | 0 | 0 | 0
CC(=O)c1ccc(N2CCN(C(=S)Nc3ccc(Oc4ccccc4)cc3)CC2)cc1 | 0 | 0 | 0 | 15.9
CCN(CC(=O)Nc1c(F)cccc1F)C(=O)CCc1nc2ccccc2c(=O)[nH]1 | 0 | 0 | 0 | 0
O=C(c1ccccc1)c1cccs1 | 0 | 0 | 0 | 43.2
Cc1ccc(C(=O)C[n+]2cc(-c3ccc(C)cc3)n3c2CCCCC3)cc1 | 0 | - | - | -
CCCNC(=O)Nc1ccc2c(c1)OC[C@@H](C)N(Cc1ccccn1)C[C@H](C)[C@@H](OC)CN(C)C2=O | - | 0 | 0 | 0
CCOC(=O)C1(Cc2ccc(Cl)cc2)CCN(C(=O)c2cc(C)nc(C)n2)CC1 | 0 | 0 | 0 | 43
O=[N+]([O-])c1cccc(-c2ccc(C(=S)N3CCOCC3)o2)c1 | 0 | - | 0 | 0
CC(=O)Nc1ccc(/C=N/NC(=O)CNS(=O)(=O)c2ccccc2)cc1 | 0 | 0 | 0 | 0
COc1ccc(Br)cc1S(=O)(=O)N1CCN=C1c1ccccc1 | 0 | 0 | 0 | 0
Cc1ccccc1S(=O)(=O)N1C[C@H](O)COC[C@@H]2O[C@@H](CC(=O)NCc3ccccc3Cl)CC[C@H]21 | - | 0 | 115 | 0
CC1CN(S(=O)(=O)c2ccc(C(=O)O)cc2)CC(C)O1 (configuration not stated) | 0 | 0 | 0 | 0
Cc1cccn2c(=O)c(C=NCCO)c(Nc3ccc(Cl)cc3)nc12 | - | 0 | 0 | 44
C/C=C/c1ccc([C@H]2[C@@H](CO)N(C(=O)C3CC3)C23CN(C(=O)NC(C)C)C3)cc1 | - | 0 | 0 | 0
COc1ccccc1CC(=O)NC(=O)c1ccccc1O | 0 | 0 | 0 | 0
COc1cc(C(=O)NCC2CCCO2)ccc1OCc1ccc(Cl)cc1 (configuration not stated) | 0 | 11 | 0 | 0
C[C@@H]1CN([C@H](C)CO)C(=O)c2cc(NS(=O)(=O)c3cn(C)cn3)ccc2O[C@@H](C)CCCCO[C@H]1CN(C)Cc1ccc(C(=O)O)cc1 | - | 0 | - | 0
O=C(CN1CCCCC1)NC(=O)NC1CCCC1 | 0 | 0 | 0 | 43
CCOc1cc(/C=C2\SC(=S)N(C(C(=O)O)c3ccccc3)C2=O)ccc1O (configuration not stated) | 0 | 14 | 0 | -
CN(Cc1c(C(=O)N2CCc3ccccc3C2)nc2ccc(Cl)cn12)C(C1CC1)C1CC1 | 0 | 0 | 0 | 43.0
CC1=NN(c2ccccc2)C(=O)C1N=Nc1cccc(O)c1 (configuration not stated) | 0 | 19 | 0 | 0
SMILES | dFosB activator | CFTR F508del cor | S100A4 inh HTS | FGF22 binding
CO[C@H](CN(C)S(=O)(=O)c1cccc(Cl)c1)[C@@H](C)CN(C(=O)Nc1ccccc1F)[C@H](C)CO | - | 0 | 0 | 0
O=C1CN(C(=O)COC(=O)c2oc3ccccc3c2COc2ccccc2)c2ccccc2N1 | 0 | - | - | -
C[C@@H]1CN([C@@H](C)CO)C(=O)c2cccc(NC(=O)c3cnccn3)c2O[C@H]1CN(C)S(=O)(=O)c1ccccc1 | - | 0 | - | -
O=C(NCCNC(=O)c1ccc(-c2cc(Cl)ccc2Cl)o1)c1cnccn1 | - | 0 | 0 | 44
CCC1(C)CN=C(c2ccccc2)NC1 (configuration not stated) | 0 | 0 | 0 | 0
CS(=O)(=O)N(Cc1ccc(Cl)cc1)c1ccc(C(=O)NCC2CCCO2)cc1 (configuration not stated) | 0 | 0 | 0 | 0
C[C@H]1CN([C@@H](C)CO)C(=O)Cc2cc(NC(=O)C3CCCCC3)ccc2O[C@@H]1CN(C)S(=O)(=O)c1cn(C)cn1 | - | 0 | 0 | 0
Cc1cccc(NC(=O)CNC(=O)c2sc3ccccc3c2Cl)n1 | 0 | 0 | 0 | -
CN1[C@@H]2Cn3c(ccc(C4=CCCCC4)c3=O)[C@H]1[C@@H](C(=O)NCc1cc(F)cc(F)c1)[C@@H]2CO | - | - | 0 | 0
N#CC1(Nc2cccc(Cl)c2)CCCC1 | 0 | 0 | 0 | 43
Cc1ccc2nc(NC(=O)Cc3cccs3)sc2c1 | 0 | - | - | -
CC(=O)N(C)C[C@H]1Oc2ncc(C#Cc3ccccn3)cc2C(=O)N([C@@H](C)CO)C[C@H]1C | - | 0 | 0 | 0
O=C1NC(=S)SC1=Cc1ccccc1C(=O)O | - | 0 | 0 | 1.6
CCOc1c(Cl)cc(CNCC(C)C)cc1OC | 0 | - | - | -
CC(=O)Nc1ccc(NC(=O)c2ccccc2CCc2ccccc2)cc1 | 0 | 0 | 0 | 44
C[C@@](Cc1ccc(O)c(O)c1)(NN)C(=O)O | 0 | 8.4 | 0 | 0
Cn1c(C(=O)N2CCN(c3ccc([N+](=O)[O-])cc3)CC2)cc2c(=O)[nH]c3ccccc3c21 | 23 | 0 | 0 | 44
Cc1ccsc1/C=C1/NC(=O)N(Cc2ccc(F)cc2)C1=O | 0 | 0 | 0 | 43.2
CC(=O)N1CCCc2cc(S(=O)(=O)Nc3ccccc3C)ccc21 | 0 | 0 | 0 | 44
CCc1nc2ccc(C(=O)Nc3cc(-c4ccccc4)ccc3OC)cn2c1N(C)Cc1nccs1 | - | 0 | 0 | 43
C[C@H]1CCCCO[C@H](CN(C)C(=O)Nc2ccc(F)cc2)[C@@H](C)CN([C@@H](C)CO)C(=O)c2cc(NC(=O)Nc3ccc(C(F)(F)F)cc3)ccc2O1 | - | 0 | 0 | 1.6
COC(=O)c1ccc(S(=O)(=O)N2CCc3ccccc32)cc1 | 0 | 12.4 | 0 | 0
O=C(Nc1nnc(COc2ccc(F)cc2)s1)Nc1ccccc1F | - | 0 | 0 | 0
CC(C)N1CCc2c(sc(NC(=O)c3ccc(C(=O)c4ccccc4)cc3)c2C(N)=O)C1 | 29.2 | 0 | 0 | 0
O=C(CSC1=NCCN1)Nc1cccc([N+](=O)[O-])c1 | 0 | 10 | 0 | 0
Cc1cc(C)c(C#N)c(SCC(=O)Nc2ccccc2C)n1 | 0 | 0 | 0 | 0
COc1ccccc1CN1C[C@@H]2N[C@H](C1)C2c1ccc(/C=C/c2ccccc2)cc1 (some centres not stated) | - | 0 | 0 | -
C[C@H](CO)N1C[C@H](C)[C@H](CN(C)C(=O)NC2CCCC2)Oc2ncc(-c3ccncc3)cc2C1=O | - | 0 | - | -

Screens deposited in PubChem BioAssay by Broad Institute.
